Source: PubChem BioAssay (Sanford-Burnham Center for Chemical Genomics)
Most compounds without a hit are left out; they make up all but 0.77% or so of the library.
hIAP act: increases human intestinal alkaline phosphatase activity. AID 2524. hit rate 0.16% among 330,000. purified human IAP, CDP-Star luminescence, 30 min; hits give high values; 1 = vehicle-only enzyme, 0 = enzyme-free background. activation factor at 10 µM. P09923;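 active = activation factor of the enzyme at least 2-fold when tested at 20 µM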
Target sequence (P09923 whole entry, looked up): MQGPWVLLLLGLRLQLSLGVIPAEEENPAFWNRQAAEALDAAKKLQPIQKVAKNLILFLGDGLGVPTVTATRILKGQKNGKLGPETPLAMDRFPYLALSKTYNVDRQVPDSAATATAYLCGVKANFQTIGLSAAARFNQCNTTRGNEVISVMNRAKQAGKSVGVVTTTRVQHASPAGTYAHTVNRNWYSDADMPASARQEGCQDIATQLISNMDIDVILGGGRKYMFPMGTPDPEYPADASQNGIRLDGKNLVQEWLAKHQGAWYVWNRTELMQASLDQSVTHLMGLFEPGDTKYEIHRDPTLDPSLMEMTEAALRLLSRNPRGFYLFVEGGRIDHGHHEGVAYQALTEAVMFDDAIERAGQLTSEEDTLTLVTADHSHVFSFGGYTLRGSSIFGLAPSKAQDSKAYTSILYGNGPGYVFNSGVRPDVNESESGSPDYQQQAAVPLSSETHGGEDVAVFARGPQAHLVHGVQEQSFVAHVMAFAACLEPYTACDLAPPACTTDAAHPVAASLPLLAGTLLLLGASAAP
bIAP act: intestinal alkaline phosphatase (bovine) activation | purified bovine IAP, CDP-star luminescence, 30 min; hits give high values; fold of DMSO-control signal, blank-subtracted | activation factor at 20 µM | hit rate 0.17% among 200,000;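 active = activation factor of 2 or more at 20 µM, a signal rise over negative controls twice the positive control's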
hIAP inh: human IAP inhibition. purified IAP, CDP-Star luminescence, 30 min. inhibition, % at 10 µM. hit rate 0.12% among 330,000. AID 2544;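 active = inhibition reaching a set limit with compound at 10 µM in the primary screen, cut at about 35% in these data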
mIAP inh: mouse IAP inhibition; purified mouse IAP, CDP-Star luminescence, 30 min; inhibition, % at 10 µM; hit rate 0.2% among 330,000;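 active = inhibition of at least 40% at 10 µM in the primary screen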
bIAP inhibitor: blocks bovine intestinal alkaline phosphatase activity. 190,000 tested, under 10 active. purified bovine IAP, CDP-star luminescence, 30 min. inhibition, % at 20 µM;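 active = over 50% inhibition of intestinal alkaline phosphatase at 20 µM in the single-dose screen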
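System: Purified bovine intestinal alkaline phosphatase (IAP) enzyme | Input: IAP diluted 1/65,000,000 in the well | Also added: CDP-star chemiluminescent phosphatase substrate, 30 µM final | Dosing: 20 µM single dose | Times: Enzyme reaction for 30 min at room temperature | Detection: Luminescence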
mIAP activ: mouse IAP activation; muIAP, CDP-Star luminescence, 30 min; hits give high values; 1 = vehicle-only enzyme signal, 0 = enzyme-free wells; activation factor at 10 µM; hit rate 0.24% among 330,000; AID 2805;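 active = activation factor of at least 2 at 20 µM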
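Assay system: mouse IAP enzyme; Reagent: CDP-Star chemiluminescent phosphatase substrate; Compound: DMSO-dissolved test compounds; Incubation: 30 min, room temperature; Technique: luminescence from enzymatic CDP-Star hydrolysis; Controls: DMSO-only wells and no-enzyme negative control.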
Large screens that a line does not name were inactive.

O=C(N/N=C/c1cccc(O)c1)c1cc(-c2ccccc2)nc2ccccc12	none (no result: bIAP act, bIAP inhibitor)
O=C(c1ccc2c(c1)OCO2)[C@@H]1[C@@H]2C(=O)N(C3CCCCC3)C(=O)[C@@H]2C2c3ccccc3C=CN21 (stereo not given in full)	none (no result: hIAP act, hIAP inh, mIAP inh, mIAP activ)
Cc1nonc1OCCNc1ccc([N+](=O)[O-])cc1	bIAP act 2.2
C=C1CCN([C@@H](C)C(=O)OCc2ccc(C)cc2)S(=O)(=O)c2ccccc21	none (no result: bIAP act, bIAP inhibitor)
CCOC(=O)Cc1nc2nc(C)cc(C)n2n1	none
O=C(Nc1ccccc1NC(=O)c1c(F)c(F)c(F)c(F)c1F)c1c(F)c(F)c(F)c(F)c1F	none
Cc1ccc(-n2c(-c3ccc(Cl)cc3)n[nH]c2=S)c(C)c1	none (no result: bIAP act, bIAP inhibitor)
Cc1cc(SCC(=O)N/N=C/c2ccc(O)c(O)c2)c(C)cc1Br	none
FC(F)Sc1ccc(NC(=S)NCC2CCCCC2)cc1	mIAP activ 3.28 (no result: bIAP inhibitor)
Cc1cccc(NC(=S)NC2CC3CCCC(C2)N3Cc2cccs2)c1 (stereo not given)	mIAP activ 5.88
O=C(COC(=O)c1cn(-c2ccccc2)nc1-c1ccccc1)Nc1ncc(Cl)cc1Cl	none (no result: bIAP act, bIAP inhibitor)
COc1cc(/C=c2\s/c(=C(/C#N)C(=O)N3CCCC3)n(-c3ccccc3)c2=O)ccc1O	mIAP inh 42 (no result: bIAP inhibitor)
O=C(NCCCc1ccccc1)Nc1cccc(Cl)c1	mIAP activ 4.18
CCc1ccccc1NC(=S)NC1CC2CCCC(C1)N2Cc1cccs1 (stereo not given)	mIAP activ 2.4
OCc1nc2ccccc2n1CCCOc1ccc(Br)cc1	bIAP act 2.9
CC(C)c1ccc(NC(=O)C(c2ccc3c(c2)OCO3)N2CCN(C(=O)c3ccco3)CC2)cc1 (stereo not given)	mIAP activ 2.07
O=C(Nc1cccc(Cl)c1)NC1CCCCC1	none
CC1(C)Cc2c(cnn2-c2cccc(F)c2)C(NC(=O)CCN2CCCC2=O)C1 (stereo not given)	none (no result: bIAP act, bIAP inhibitor)
COc1ccc(NC(=O)Nc2ccc3c(c2)C(=O)N([C@H](C)CO)C[C@H](C)[C@@H](CN(C)C(=O)Nc2ccccc2)O3)cc1	mIAP activ 2.85 (no result: bIAP act, bIAP inhibitor)
COc1cccc(NC(=O)Nc2ccc3c(c2)N(C)C(=O)CS3)c1	mIAP activ 2.71
C[C@H](NC(=O)c1[nH]cnc1C(=O)Nc1ccon1)c1ccccc1	none (no result: bIAP act, bIAP inhibitor)
CSc1ccc(/C=C/C(=O)OCC(=O)NCC2CCCO2)cc1 (stereo not given)	none (no result: bIAP act, bIAP inhibitor)
CCCOC(=O)c1ccc(NC(=O)Oc2ccccc2)cc1	bIAP act 2.6
CSc1cccc(NC(=O)NCc2cccc(CNC(=O)Nc3cccc(SC)c3)c2)c1	mIAP activ 2.09 (no result: bIAP act, bIAP inhibitor)
Cc1ccc(CC2CC(=O)N(c3ccc(C)cc3)C2=O)cc1 (stereo not given)	none
Cc1ccc(SCCNC(=S)Nc2cc(C)cc(C)c2)cc1	mIAP activ 3.3
Cc1ccc2nc(C3CCN(CC(=O)Nc4ccc5c(c4)OCCO5)CC3)[nH]c2c1	bIAP act 2.1
COc1ccccc1NS(=O)(=O)c1cc(NC(=O)Nc2ccc(Cl)cc2Cl)ccc1N1CCCCC1	mIAP activ 3.4
Cc1cc(O)c(CN(C)C)c2c1C(=O)/C(=C/c1ccco1)O2	none (no result: bIAP act, bIAP inhibitor)
O=C(Nc1cccc(C(F)(F)F)c1)Nc1ccc(N2CCCC2)c(S(=O)(=O)Nc2ccccc2Cl)c1	mIAP activ 2.1
CCO[C@@H]1OC(C(=O)N2CCN(Cc3ccc4c(c3)OCO4)CC2)=C[C@H](c2csc3ccccc23)[C@H]1CCCO	none
COc1ccc(Cl)cc1NC(=S)NCCO	none
COc1ccc(C2Nc3ccc4ccccc4c3-c3c2c(=O)oc2ccccc32)cc1 (stereo not given)	bIAP act 3.5
COC(=O)c1cc(-c2ccccc2)n[nH]1	none
O=C(O)c1ccc(NS(=O)(=O)c2ccc3c(c2)C2C=CCC2C(c2ccccc2F)N3)cc1 (stereo not given)	none
COC(=O)c1ccc(OC(=O)CCN2c3ccccc3Sc3ccccc32)cc1	bIAP act 5.1
O=C(CSc1nc2c(c(=O)n1-c1ccccc1)SCC2)N1CCN(c2ccccc2)CC1	none
CC(C)(C)c1ccc(C(=O)c2c[nH]c(C(=O)NCC3CCCO3)c2)cc1 (stereo not given)	none
CC1(C)CC(=O)c2cc(C(=O)NNc3ccccc3)c(=O)n(-c3ccccc3)c2C1	none
Cc1cc(C(=O)OCC(=O)c2ccccc2)c2ccccc2n1	none (no result: bIAP act, bIAP inhibitor)
CCOC(=O)c1cnc2c(c(C3CC3)nn2C)c1N1CCOCC1	none (no result: bIAP act, bIAP inhibitor)
Cc1cc(C(=O)N2CCCC(N3CCN(c4cccc(Cl)c4)CC3)C2)no1 (stereo not given)	none (no result: bIAP act, bIAP inhibitor)
Cc1cccc(C(=O)NNc2ncnc3c2cnn3C)c1	hIAP act 2.13
COc1ccc(CNC[C@@H](CCCCN(C)Cc2ccc(OC)cc2)N2C[C@H](c3ccccc3)N(CCc3ccc(Cl)c(Cl)c3)C(=O)C2=O)cc1	bIAP act 6.6
COc1ccc2[nH]c3c(NCCC4=CCCCC4)ncnc3c2c1	bIAP act 2.1 (no result: hIAP act, hIAP inh, mIAP inh, mIAP activ)
COc1ccc(C2CC(=O)C(C(c3ccc(O)cc3)C3C(=O)CC(c4ccc(OC)cc4)CC3=O)C(=O)C2)cc1 (stereo not given)	none (no result: bIAP act, bIAP inhibitor)
O=C(NCc1ccccc1)NC1(C(=O)N2CCN(c3ccccc3)CC2)CCCCC1	bIAP act 2.1, mIAP activ 2.25
Cc1cccc(/C(N)=N/OC(=O)c2cccc3ccccc23)c1	hIAP inh 40.1 (no result: bIAP act, bIAP inhibitor)
O=C(Oc1ccccc1C(=O)N1CCOCC1)c1ccc(Br)cc1	bIAP act 2.2
Cc1ccc(-n2ncc3c(NNC(=O)c4ccco4)ncnc32)c(C)c1	hIAP act 2.98
Cc1ccc(-n2nnnc2SCC(=O)Nc2ccc(N3CCN(C)CC3)cc2)c(C)c1	none (no result: bIAP act, bIAP inhibitor)
N/C(=N\OC(=O)c1ccc([N+](=O)[O-])cc1)c1cccnc1	none
Brc1ccc2[nH]c3c(NCc4ccccn4)ncnc3c2c1	none (no result: bIAP act, bIAP inhibitor)
COc1ccc(CN2C(=O)c3cccnc3C2=O)cc1S(=O)(=O)N1CCCCC1	none (no result: bIAP act, bIAP inhibitor)
OCc1nc2ccccc2n1C/C=C/c1ccccc1	bIAP act 2.2
COc1ccc(C[C@H]2CN3C(=NC[C@@H]3Cc3ccccc3)N2CCNC(=O)CCC2CCCCC2)cc1	bIAP act 2.1
Cn1ncc(Cl)c1C(=O)NC1CCCC1	none (no result: bIAP act, bIAP inhibitor)
COc1ccccc1/C=c1\sc2nc(-c3ccccc3OC)nn2c1=O	none
Cc1ccc(-n2ncc3c(NCc4ccco4)ncnc32)c(C)c1	none
S=C(Nc1ccc(Cl)c(Cl)c1)NC1CCCCC1	mIAP activ 3.2
COc1ccc(OC)c(CN2CCC(CNC(=O)Nc3cccc(Cl)c3)CC2)c1	none
CC(=O)N1c2ccc(S(=O)(=O)N3CCC(C(=O)Nc4cccc(C(F)(F)F)c4)CC3)cc2CC1C (stereo not given)	mIAP activ 2.4 (no result: bIAP act, bIAP inhibitor)
O=C(c1ccccc1)c1cc(Cl)ccc1N1C(=O)C=CC1=O	none (no result: hIAP act, hIAP inh, mIAP inh, mIAP activ)
